{"source": "ChEMBL document CHEMBL1143326", "about": "“Single-step high-yield radiosynthesis and evaluation of a sensitive 18F-labeled ligand for imaging brain peripheral benzodiazepine receptors with PET” (J Med Chem, 2009)", "key": {"[1]": {"experiment": "Displacement of [3H]PK11195 from monkey PBR receptor", "parameters": "species or system Macaca mulatta"}, "[2]": {"experiment": "Distribution coefficient, log D at pH 7.4", "format": "physicochemical", "details": "octanol/water", "in_short": "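Radioligand partitioned between n-octanol and sodium phosphate buffer (0.15 M, pH 7.4); LogD taken as log of the distribution coefficient; n = 6.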"}, "Translocator protein [3]": {"molecular_target": "Translocator protein (Rattus norvegicus, UniProt P16257)", "sequence (P16257 whole entry, looked up)": "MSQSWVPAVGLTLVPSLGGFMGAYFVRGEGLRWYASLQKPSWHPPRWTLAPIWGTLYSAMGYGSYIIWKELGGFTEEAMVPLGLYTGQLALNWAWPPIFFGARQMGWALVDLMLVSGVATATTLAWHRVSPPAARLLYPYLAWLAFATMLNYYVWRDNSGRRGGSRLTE", "experiment": "Displacement of [3H]PK11195 from rat PBR receptor"}, "Translocator protein [4]": {"molecular_target": "Translocator protein (Homo sapiens, UniProt P30536)", "sequence (P30536 whole entry)": "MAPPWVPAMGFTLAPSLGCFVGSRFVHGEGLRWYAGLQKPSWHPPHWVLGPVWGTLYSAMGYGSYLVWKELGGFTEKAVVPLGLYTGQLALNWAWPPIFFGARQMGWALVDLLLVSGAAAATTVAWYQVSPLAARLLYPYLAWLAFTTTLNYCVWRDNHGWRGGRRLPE", "experiment": "Displacement of [3H]PK11195 from human PBR receptor", "in_short": "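Competition binding against [3H]PK 11195 in human brain tissue (mitochondrial fraction of brain homogenate). The tissue came from the NIMH Clinical Brain Disorders Branch. Affinity is expressed as Ki.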"}, "Plasma [5]": {"test_system": "Plasma", "experiment": "Drug level in rat plasma assessed as unchanged drug level at >1.39 Ci/umol, iv after 60 mins", "format": "ADME, organism-based", "details": "in vivo, 1 h"}, "Plasma [6]": {"test_system": "Plasma", "experiment": "Drug distribution in monkey plasma", "format": "ADME, cell-free, Macaca mulatta", "details": "rhesus monkey", "in_short": "(§1)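 Radioligand incubated in vitro with monkey whole blood, then centrifuged; radioactivity counted in the plasma and cell fractions; n = 4.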"}, "Plasma [7]": {"test_system": "Plasma", "experiment": "Stability in rat plasma assessed as drug recovery into acetonitrile analytes at 3.78 ug/kg, iv", "details": "0.00378 mg/kg"}, "[8]": {"experiment": "Stability in rhesus monkey plasma assessed as unchanged drug level after 45 mins by HPLC", "format": "ADME, cell-free, Macaca mulatta", "details": "read-out: Stability", "in_short": "(§2)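 Radioligand incubated for at least 45 min at room temperature in monkey whole blood or plasma. Sample mixed with acetonitrile and centrifuged; supernatant analysed by reverse-phase radio-HPLC.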"}, "[9]": {"experiment": "Stability in sodium phosphate buffer at pH 7.4 after 2 hrs by HPLC", "format": "physicochemical", "details": "pH 7.4, 2 h", "in_short": "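Radioligand held in sodium phosphate buffer (0.15 M, pH 7.4) for 2 h at room temperature; analysed by HPLC.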"}, "[10]": {"experiment": "Drug level in rat urine assessed as unchanged drug level at >1.39 Ci/umol, iv after 60 mins", "format": "ADME, organism-based", "details": "in vivo, 1 h"}, "[11]": {"experiment": "Stability in rat plasma at 3.78 ug/kg, iv after 10.9 mins", "format": "ADME, organism-based", "details": "0.00378 mg/kg, read-out: Stability"}, "[12]": {"experiment": "Stability in rat brain assessed as drug recovery at 1.36 Ci/umol, iv after 30 mins", "format": "ADME, organism-based", "details": "read-out: Stability", "in_short": "(§3)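 Isoflurane-anaesthetised rat at 37 °C given no-carrier-added radioligand i.v. (mass dose 0.85 μg/kg); sacrifice at 30 min. Plasma and brain homogenate (saline plus acetonitrile) extracted into acetonitrile; supernatants analysed by reverse-phase radio-HPLC (C18, MeOH/H2O/Et3N 75:25:0.1); recovery of radioactivity and parent fraction measured.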"}, "[13]": {"experiment": "Stability in rhesus monkey whole blood assessed as unchanged drug level after 45 mins by HPLC", "format": "ADME, tissue-based, Macaca mulatta", "details": "read-out: Stability", "in_short": "as §2"}, "[14]": {"experiment": "Stability in rat plasma at 3.78 ug/kg, iv after 94.3 mins", "format": "ADME, organism-based", "details": "0.00378 mg/kg, read-out: Stability"}, "Brain [15]": {"test_system": "Brain", "experiment": "Drug level in rhesus monkey brain assessed as standard uptake value in choroid plexus of fourth ventricle at 2.76 to 5.8 mCi, iv", "format": "ADME, organism-based, Macaca mulatta", "details": "in vivo", "in_short": "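Male rhesus monkeys (11–15 kg) anaesthetised with ketamine, then 1.6% isoflurane. Bolus i.v. radioligand (2.76–5.80 mCi; 0.068–0.276 μg/kg) given; PET for up to 300 min, co-registered with T1 MRI. Regional radioactivity expressed as %SUV; n = 4.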"}, "[16]": {"experiment": "Stability in rat plasma assessed as drug recovery at 1.36 Ci/umol, iv after 30 mins", "format": "ADME, organism-based", "details": "read-out: Stability", "in_short": "as §3"}, "Brain [17]": {"test_system": "Brain", "experiment": "Stability in rat brain assessed as drug recovery into acetonitrile analytes at 3.78 ug/kg, iv", "format": "ADME, organism-based", "details": "in vivo, 0.00378 mg/kg"}, "Blood [18]": {"test_system": "Blood", "experiment": "Drug level in monkey blood assessed as drug distribution in cellular compartment", "format": "ADME, tissue-based, Macaca mulatta", "details": "rhesus monkey", "in_short": "as §1"}, "[19]": {"experiment": "Drug level in rat plasma assessed as drug recovery into acetonitrile analytes at >1.39 Ci/umol, iv after 60 mins", "format": "ADME, organism-based", "details": "read-out: Drug uptake"}, "[20]": {"experiment": "Drug level in rat brain assessed as drug recovery into acetonitrile analytes at >1.39 Ci/umol, iv after 60 mins", "format": "ADME, organism-based", "details": "read-out: Drug uptake"}, "[21]": {"experiment": "Stability in rat plasma at 3.78 ug/kg, iv after 7.3 mins", "format": "ADME, organism-based", "details": "0.00378 mg/kg, read-out: Stability"}, "[22]": {"experiment": "Drug level in rat brain assessed as unchanged drug level at >1.39 Ci/umol, iv after 60 mins", "format": "ADME, organism-based", "details": "read-out: Drug uptake"}, "[23]": {"experiment": "Drug level in rat urine assessed as drug recovery into acetonitrile analytes at >1.39 Ci/umol, iv after 60 mins", "format": "ADME, organism-based", "details": "read-out: Drug uptake"}, "[24]": {"experiment": "Stability in rat brain assessed as unchanged drug level at 2 uCi upto 60 mins", "format": "ADME, tissue-based", "details": "read-out: Stability"}, "Plasma [25]": {"test_system": "Plasma", "experiment": "Fraction unbound in human plasma", "format": "ADME, cell-free", "in_short": "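Radioligand added to pooled human plasma and ultrafiltered at 5000g through Centrifree units; all filter-unit components counted for radioactivity to give the free fraction; n = 3.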"}, "[26]": {"experiment": "Stability in rat brain at 3.78 ug/kg, iv after 95 mins", "format": "ADME, organism-based", "details": "0.00378 mg/kg, read-out: Stability"}, "Plasma [27]": {"test_system": "Plasma", "experiment": "Drug level in rat plasma assessed generation of polar radiometabolites as at 74.6 uCi, iv after 30 mins", "format": "ADME, organism-based", "details": "in vivo, 0.5 h"}, "Plasma [28]": {"test_system": "Plasma", "experiment": "Drug level in rat plasma assessed as standard uptake value at 74.6 uCi, iv after 30 mins", "format": "ADME, organism-based", "details": "in vivo, 0.5 h"}, "[29]": {"experiment": "Stability in rat whole blood assessed as conversion into polar radiometabolites at 10 uCi after 30 mins", "format": "ADME, tissue-based", "details": "0.5 h", "in_short": "(§4)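 Radioligand incubated for 30 min with rat brain homogenate or rat whole blood; conversion to polar species eluting at the solvent front measured by reverse-phase radio-HPLC.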"}, "Brain [30]": {"test_system": "Brain", "experiment": "Drug level in rat brain assessed generation of polar radiometabolites as at 74.6 uCi, iv after 30 mins", "format": "ADME, organism-based", "details": "in vivo, 0.5 h"}, "Brain [31]": {"test_system": "Brain", "experiment": "Stability in rat brain assessed as conversion into polar radiometabolites at 10 uCi after 30 mins", "format": "ADME, tissue-based", "details": "0.5 h", "in_short": "as §4"}, "Brain [32]": {"test_system": "Brain", "experiment": "Drug level in rat brain assessed as standard uptake value at 74.6 uCi, iv after 30 mins", "format": "ADME, organism-based", "details": "in vivo, 0.5 h"}, "Blood [33]": {"test_system": "Blood", "experiment": "Drug level in rat blood assessed as standard uptake value at 74.6 uCi, iv after 30 mins", "format": "ADME, organism-based", "details": "in vivo, 0.5 h"}}}
{"smiles": "COc1ccc(OC)c(CN(C(=O)CF)c2ccccc2Oc2ccccc2)c1", "values": [{"measurement": "Ki", "setting": "[1]", "value": 0.318, "unit": "nM"}, {"measurement": "logD", "setting": "[2]", "value": 4.05}, {"measurement": "Ki", "setting": "Translocator protein [3]", "value": 0.18, "unit": "nM"}, {"measurement": "Ki", "setting": "Translocator protein [4]", "value": 0.997, "unit": "nM"}]}
{"smiles": "COc1ccc(OC)c(CN(C(=O)C[18F])c2ccccc2Oc2ccccc2)c1", "values": [{"measurement": "Drug uptake", "setting": "Plasma [5]", "value": 14.2, "unit": "%"}, {"measurement": "Drug uptake", "setting": "Plasma [6]", "value": 6.6, "unit": "%"}, {"measurement": "Stability", "setting": "Plasma [7]", "value": 93, "unit": "%"}, {"measurement": "remaining at 0.75 h", "setting": "[8]", "value": 97.2, "unit": "%"}, {"measurement": "Stability", "setting": "[9]", "value": "Stable"}, {"measurement": "Drug uptake", "setting": "[10]", "value": 0.2, "unit": "%"}, {"measurement": "remaining at 0.181667 h", "setting": "[11]", "value": 37.6, "unit": "%"}, {"measurement": "remaining at 0.5 h", "setting": "[12]", "value": 85.1, "unit": "%"}, {"measurement": "remaining at 0.75 h", "setting": "[13]", "value": 95.5, "unit": "%"}, {"measurement": "remaining at 1.57167 h", "setting": "[14]", "value": 5.7, "unit": "%"}, {"measurement": "Activity", "setting": "Brain [15]", "value": 350, "unit": "%"}, {"measurement": "remaining at 0.5 h", "setting": "[16]", "value": 92.7, "unit": "%"}, {"measurement": "Stability", "setting": "Brain [17]", "value": 81.8, "unit": "%"}, {"measurement": "Drug uptake", "setting": "Blood [18]", "value": 93.4, "unit": "%"}, {"measurement": "recovery at 1 h", "setting": "[19]", "value": 93.2, "unit": "%"}, {"measurement": "recovery at 1 h", "setting": "[20]", "value": 91, "unit": "%"}, {"measurement": "remaining at 0.121667 h", "setting": "[21]", "value": 44.6, "unit": "%"}, {"measurement": "remaining at 1 h", "setting": "[22]", "value": 32.6, "unit": "%"}, {"measurement": "recovery at 1 h", "setting": "[23]", "value": 80.3, "unit": "%"}, {"measurement": "remaining at 1 h", "setting": "[24]", "value": "> 99.2", "unit": "%"}, {"measurement": "Fu", "setting": "Plasma [25]", "value": 0.7, "unit": "%"}, {"measurement": "remaining at 95 min", "setting": "[26]", "value": 39.2, "unit": "%"}]}
{"smiles": "O=C(C[18F])Nc1ccccc1Oc1ccccc1", "values": [{"measurement": "Activity", "setting": "Plasma [27]", "value": "> 99", "unit": "%"}, {"measurement": "Drug uptake", "setting": "Plasma [28]", "value": 226, "unit": "%"}, {"measurement": "Stability", "setting": "[29]", "value": "> 99.9", "unit": "%"}, {"measurement": "Activity", "setting": "Brain [30]", "value": "> 99", "unit": "%"}, {"measurement": "Stability", "setting": "Brain [31]", "value": "> 99.9", "unit": "%"}, {"measurement": "Drug uptake", "setting": "Brain [32]", "value": 120, "unit": "%"}, {"measurement": "Drug uptake", "setting": "Blood [33]", "value": 196, "unit": "%"}]}
{"smiles": "COc1ccc(OC)c(CN(C(C)=O)c2cc(F)ccc2Oc2ccccc2)c1", "values": [{"measurement": "Ki", "setting": "Translocator protein [3]", "value": 0.0726, "unit": "nM"}, {"measurement": "Ki", "setting": "Translocator protein [4]", "value": 0.242, "unit": "nM"}]}
